Screening data from PubChem BioAssay.
This is a sample that favours compounds with a hit; in the whole collection about 2.3% have one here.
Arr AP2 block = blocks beta-arrestin peptide binding to AP2 adaptin; inhibition, % at 10 µM; 340,000 tested, 0.31% active; AID 504490; FITC-arrestin peptide / GST-AP2 beads, flow cytometry; AP2 beta2 appendage carries R879A mutation;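 active means inhibition above a set limit, near 3 SD of compounds lacking own fluorescence, cut at about 54% in these data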;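 further: plate controls were DMSO wells for no effect and 5 µM unlabelled arrestin peptide for full effect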
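System: GST-AP2 R879A glutathione beads. Medium: PBS with 0.05% Tween 20 and 0.1% BSA. Also added: FITC-arrestin peptide, 50 nM. Incubation: 12 min plus 1 h, RT. Measured by: high-throughput flow cytometry of beads, ex 488, em 535 nm. Evaluation: percent drop in bead-associated FITC signal.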
MEKK2 mut-MEK5 = signal of MEK5 binding to mutant human MEKK2 PB1 domain | bead flow cytometry, Alexa488-MEK5 binding to MEKK2 mutant | percent response, % at 10 µM | 290,000 tested, 0.35% active | AID 1530; in the data active means percent response above about 24%, passing the limit was not always enough
MEKK3 PB1 HTS = MEKK3-MEK5 PB1 interaction, increase or decrease. Q99759. bead-based flow cytometry, Alexa488-MEK5 binding to MEKK3; actives lie on both sides; 0 = blocked by unlabeled MEK5, 100 = vehicle. binding response (% of control), % at 10 µM. 290,000 tested, 1.4% active. AID 1529;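 active means binding response more than 3 SD above or below the average of its plate-row segment, actives on both sides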;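 further: Alexa488 bead fluorescence after subtracting the streptavidin-only scavenger bead signal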
Target sequence (Q99759 whole entry, looked up): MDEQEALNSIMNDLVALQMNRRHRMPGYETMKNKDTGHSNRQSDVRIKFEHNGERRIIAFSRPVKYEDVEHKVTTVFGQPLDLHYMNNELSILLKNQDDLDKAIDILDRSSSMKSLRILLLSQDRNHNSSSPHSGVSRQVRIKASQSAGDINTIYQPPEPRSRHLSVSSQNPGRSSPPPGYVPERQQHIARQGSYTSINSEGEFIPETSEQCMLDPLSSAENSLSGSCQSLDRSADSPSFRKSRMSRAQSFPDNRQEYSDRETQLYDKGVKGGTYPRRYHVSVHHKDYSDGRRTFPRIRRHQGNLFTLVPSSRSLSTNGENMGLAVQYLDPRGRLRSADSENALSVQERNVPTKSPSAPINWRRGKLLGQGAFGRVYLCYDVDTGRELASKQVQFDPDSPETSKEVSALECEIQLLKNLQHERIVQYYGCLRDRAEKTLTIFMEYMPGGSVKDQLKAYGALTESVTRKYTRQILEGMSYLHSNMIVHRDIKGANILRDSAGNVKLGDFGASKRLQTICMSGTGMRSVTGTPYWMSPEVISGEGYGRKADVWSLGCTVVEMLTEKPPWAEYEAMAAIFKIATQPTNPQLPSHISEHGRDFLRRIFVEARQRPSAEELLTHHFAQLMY
MEKK2 WT-MEK5 = raises or lowers MEK5 binding to wildtype human MEKK2 PB1 domain. Q9Y2U5. bead flow cytometry, Alexa488-MEK5 binding to MEKK2 WT; actives lie on both sides. binding response (% of control), % at 10 µM. 290,000 tested, 1.1% active. AID 1531; in the data active means binding response below about 67% or above about 130%
MEKK2wt confirm = raises or lowers MEK5 binding to wildtype human MEKK2, retest. shares compounds with MEKK3 PB1 HTS. bead flow cytometry, Alexa488-MEK5 binding to MEKK2 WT; actives lie on both sides. binding response (% of control), % at 10 µM. 5,900 tested, 2.4% active. AID 1892; in the data active means binding response below about 16% or above about 210%; inactive means in between
MEKK2mut-MEK5 = signal of MEK5 binding to mutant human MEKK2, retest. shares compounds with MEKK3 PB1 HTS. bead flow cytometry, Alexa488-MEK5 binding to MEKK2 mutant. percent response, % at 10 µM. 5,900 tested, 2% active. AID 1893; in the data active means percent response mostly above about 71%, no sharp cut-off; inactive means mostly below about 38%;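 further: higher means compound restores mutant binding toward wildtype level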
MEKK3-MEK5 inh = MEKK3-MEK5 PB1 inhibition, single concentration confirmation; shares compounds with MEKK3 PB1 HTS; AID 1894; bead flow cytometry, Alexa488-MEK5 binding to MEKK3; active compounds read low; 5,900 tested, 1.8% active; binding response (% of control), % at 10 µM;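 active means binding response below 72% of control, or above a set upper limit, though filed actives all read lower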;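 further: 100% = DMSO only wells and 0% = binding blocked by excess unlabeled MEK5; lower values mean stronger disruption of MEK5 binding to MEKK3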
* = called active by the depositor; . = no result shown; + = active, no number; [ ] = dose if it differs, or a comment.

SMILES | Arr AP2 block | MEKK2 mut-MEK5 | MEKK3 PB1 HTS | MEKK2 WT-MEK5 | MEKK2wt confirm | MEKK2mut-MEK5 | MEKK3-MEK5 inh
CCCCn1c(SCC(=O)Nc2nc(C)cs2)nnc1-c1cccnc1 | 0.5 | -41.0 | 1.0*[inhibitor] | 1.0*[inhibitor] | 110.0 | 14.0 | 107.0
N#Cc1c(-c2cccnc2)cc(-c2ccccc2)nc1N | 22.8 | 21.0 | 129.0* | 111.0 | 97.0 | -3.0 | 100.0
NS(=O)(=O)c1ccc(CCNC(=O)COC(=O)C2COc3ccccc3O2)cc1 (stereo not given) | -5.4 | . | . | . | . | . | .
COc1ccc(-c2nnc(OCc3ccccc3)c3ccccc23)cc1 | -3.3 | 0.0 | 129.0* | 104.0 | 110.0 | 9.0 | 110.0
Cc1ccc(C(=O)NCC(=O)OC(C)C(=O)Nc2ccc(N(C)C)cc2)cc1C (stereo not given) | 7.7 | 8.0 | 141.0* | 132.0 | 102.0 | 0.0 | 104.0
Cc1cc(C)n(CCCN2CCC(C(=O)Nc3cccc(-c4cccc(F)c4)c3)CC2)n1 | 5.3 | 25.0* | 109.0 | 158.0* | . | . | .
COc1c(Br)cc([N+](=O)[O-])c(OC)c1C(=O)NC(=O)Nc1nc(C)cc(C)n1 | 8.1 | -19.0 | 83.0 | 82.0 | . | . | .
OC[C@@H](O)[C@@H](O[C@H]1O[C@H](CO)[C@@H](O)[C@H](O)[C@H]1O)[C@H](O)[C@@H](O)CO | 7.8 | 5.0 | 81.0 | -4.0* | . | . | .
Cn1c(N)c(C(=O)COC(=O)CNC(=O)c2ccccc2)c(=O)n(C)c1=O | -8.6 | . | . | . | . | . | .
COc1ccc(OC)c(/C=C(\C)C(=O)c2c(C)cc(C)[nH]c2=O)c1 | 6.0 | . | . | . | . | . | .
O=C(CCc1ccccn1)NC1CCCc2c1cnn2-c1ccc(F)cc1F (stereo not given) | 1.6 | -10.0 | 100.0 | 90.0 | . | . | .
COc1ccc(C(=O)N2CCC(c3ccccc3)CC2)c(OC)c1OC | 16.5 | 2.0 | 134.0* | 123.0 | 109.0 | 0.0 | 102.0
O=C(CSc1ncn[nH]1)c1cc2ccccc2o1 | 22.9 | + | 173.0* | + | 90.0 | -7.0 | 100.0
COc1ccc(-c2cc(CCCC(=O)NCCc3ccccc3)no2)cc1 | 2.4 | -26.0 | 0.0*[inhibitor] | -15.0*[inhibitor] | 100.0 | -3.0 | 104.0
CC(C)(C)NC(=O)NC(=O)CSc1n[nH]c(-c2ccccc2Br)n1 | 5.0 | -2.0 | 103.0 | 101.0 | . | . | .
Cc1ccc(C2=NNC(=O)C(c3c[nH]c4ccccc34)C2)cc1 (stereo not given) | -6.5 | -1.0 | 128.0* | 116.0 | 106.0 | 2.0 | 102.0
CCCCn1c(N)c(N(CC(C)C)C(=O)C2=NN(c3ccccc3)C(=O)CC2)c(=O)[nH]c1=O | -3.1 | . | . | . | . | . | .
OCCN(CCO)CC(O)COc1ccc(C23CC4CC(CC(C4)C2)C3)cc1 (stereo not given) | 11.8 | 3.0 | 132.0* | 122.0 | 140.0 | 15.0 | 107.0
CCc1ccc2c(CN3CCN(S(=O)(=O)c4cccs4)CC3)cc(=O)oc2c1 | 3.1 | 1.0 | 135.0* | 100.0 | 92.0 | -8.0 | 98.0
CC(N=c1ccccn1C(=O)Nc1ccc(Cl)cc1)c1ccco1 (stereo not given) | . | -5.0 | 99.0 | 96.0 | . | . | .
Nc1sc2c([n+]1CCCS(=O)(=O)[O-])CCCC2 | -18.1 | -6.0 | 99.0 | 93.0 | . | . | .
O=C(c1ccccc1)c1c2c(cc3sc4ccccc4[n+]13)-c1cccc3cccc-2c13 | 34.5 | -3.0 | 91.0 | 60.0*[inhibitor] | 91.0 | -2.0 | 93.0
O=C(Nc1ccc(-c2nnc3n2CCCCC3)cc1)c1ccco1 | -2.0 | 2.0 | 95.0 | 97.0 | . | . | .
Cc1ccc(C(=O)NCCN2C3=NC[C@H](Cc4ccc(O)cc4)N3C[C@H]2Cc2ccc(O)cc2)cc1Br | 0.8 | 13.0 | 106.0 | 143.0* | 134.0 | 15.0 | 100.0
S=c1ncc2[nH]c(=S)[nH]c2[nH]1 | 28.1 | . | . | . | . | . | .
CC(=O)c1cccc(N(C(=O)c2cnccn2)C(C(=O)NCc2ccccc2)c2ccco2)c1 (stereo not given) | -8.3 | 9.0 | 124.0* | 118.0 | 100.0 | 5.0 | 97.0
CC(Oc1ccccc1Cl)C(=O)N(Cc1cccs1)C1CCS(=O)(=O)C1 (stereo not given) | 9.8 | 2.0 | 99.0 | 98.0 | . | . | .
CCN(CC)S(=O)(=O)c1ccc(C)c(NC(=O)Cn2c(=O)cnc3ccccc32)c1 | -2.0 | 0.0 | 160.0* | 107.0 | 100.0 | 0.0 | 102.0
